In ChEMBL document CHEMBL1821600, “Synthesis and antiviral evaluation of α-L-2'-deoxythreofuranosyl nucleosides” (Eur J Med Chem, 2011):
Values after ≈ are worked out from the molar mass of the structure shown. Active and inactive are the calls of the source. The rule behind the calls is not given here.

What was measured:
[1] = test system: Human alphaherpesvirus 1; experiment: Antiviral activity against Herpes simplex virus type 1 infected in HEL cells assessed as inhibition of virus-induced cytopathicity upto 200 uM administered after 1 hr virus adsorption period; type: functional, organism-based
Outline: (§1)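 Confluent cell monolayers (HEL for HSV-1 and HSV-2; Vero for parainfluenza-3, reovirus-1, Sindbis and Punta Toro; HeLa for Coxsackie B4 and RSV) in 96-well plates were inoculated with 100 CCID50 of virus. After 1 h adsorption, unbound virus was removed. Cells were then kept with compound at 200, 40, 8… μM. Cytopathicity was scored once untreated infected controls reached full CPE.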

[2] = test system: Human immunodeficiency virus 2; experiment: Antiviral activity against Human immunodeficiency virus type 2 ROD infected in human CEM cells assessed as inhibition of virus-induced giant cell formation after 4 days by microscopic method; type: functional, organism-based; settings: CCRF-CEM
Outline: (§2)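 CEM cells (~3×10^5 cells/cm³) were infected with 100 CCID50/mL of HIV-1(IIIB) or HIV-2(ROD) and seeded into wells containing serial compound dilutions. After 4 days at 37 °C, giant (syncytium) cell formation was scored microscopically.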

[3] = Cytotoxicity against CRFK cells at 100 ug/ml; type: cell-based, Felis catus; settings: cat
[4] = test system: Respiratory syncytial virus; experiment: Antiviral activity against Respiratory syncytial virus infected in HeLa cells assessed as inhibition of virus-induced cytopathicity upto 200 uM administered after 1 hr virus adsorption period; type: functional, organism-based; outline: as §1
[5] = test system: HeLa; experiment: Cytotoxicity against human HeLa cells at 100 ug/ml; type: cell-based
[6] = test system: Human alphaherpesvirus 3; experiment: Antiviral activity against Varicella Zoster Virus infected in human HEL cells assessed as inhibition of virus-induced cytopathicity upto 200 uM administered after 1 hr virus adsorption period; type: functional, organism-based
[7] = test system: Human respirovirus 3; experiment: Antiviral activity against Parainfluenza virus 3 infected in Vero cells assessed as inhibition of virus-induced cytopathicity upto 200 uM administered after 1 hr virus adsorption period; type: functional, organism-based; outline: as §1
[8] = test system: Vaccinia virus; experiment: Antiviral activity against Vaccinia virus infected in HEL cells assessed as inhibition of virus-induced cytopathicity upto 200 uM administered after 1 hr virus adsorption period; type: functional, organism-based; settings: Orthopoxvirus vaccinia
[9] = Inhibition of varicella zoster virus thymidine kinase assessed as inhibition of [methyl-3H]dThd phosphorylation after 30 mins by scintillation counting; design: species or system Human alphaherpesvirus 3
Outline: (§3)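 Recombinant enzyme (TK-1, TK-2, HSV-1 TK, VZV TK or Drosophila dNK) was used in 50 mM Tris/HCl pH 8.0 with 2.5 mM MgCl2, 10 mM DTT, 0.5 mM CHAPS, 3 mg/mL BSA, 2.5 mM ATP and 1 µM [methyl-3H]dThd. Compound was added as 5-fold dilutions, and reactions ran 30 min at 37 °C, still linear. Mixtures were spotted on DE-81 disks, washed in ammonium formate, water and ethanol, then scintillation counted. IC50 was determined.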

[10] = test system: Sindbis virus; experiment: Antiviral activity against Sindbis virus infected in Vero cells assessed as inhibition of virus-induced cytopathicity upto 200 uM administered after 1 hr virus adsorption period; type: functional, organism-based; outline: as §1
[11] = test system: MDCK; experiment: Cytotoxicity against MDCK cells at 100 ug/ml; type: cell-based, Canis lupus familiaris; settings: dog
[12] = test system: Mammalian orthoreovirus 1; experiment: Antiviral activity against Reovirus 1 infected in Vero cells assessed as inhibition of virus-induced cytopathicity upto 200 uM administered after 1 hr virus adsorption period; type: functional, organism-based; outline: as §1
[13] = test system: CCRF-CEM; experiment: Cytotoxicity against human CEM cells at 100 ug/ml; type: cell-based
[14] = test system: Vero; experiment: Cytotoxicity against african green monkey Vero cells at 100 ug/ml; type: cell-based; settings: chlorocebus sabaeus
[15] = test system: Punta Toro virus; experiment: Antiviral activity against Punta Toro virus infected in Vero cells assessed as inhibition of virus-induced cytopathicity upto 200 uM administered after 1 hr virus adsorption period; type: functional, organism-based; outline: as §1
[16] = test system: Human alphaherpesvirus 1; experiment: Antiviral activity against TK-deficient Herpes simplex virus type 1 infected in HEL cells assessed as inhibition of virus-induced cytopathicity upto 200 uM administered after 1 hr virus adsorption period; type: functional, organism-based
[17] = test system: Human alphaherpesvirus 2; experiment: Antiviral activity against Herpes simplex virus type 2 infected in HEL cells assessed as inhibition of virus-induced cytopathicity upto 200 uM administered after 1 hr virus adsorption period; type: functional, organism-based; outline: as §1
[18] = molecular target: Thymidylate kinase (Mycobacterium tuberculosis, UniProt P9WKE1); experiment: Inhibition of Mycobacterium tuberculosis Thymidylate kinase
Thymidylate kinase, sequence (P9WKE1 whole entry): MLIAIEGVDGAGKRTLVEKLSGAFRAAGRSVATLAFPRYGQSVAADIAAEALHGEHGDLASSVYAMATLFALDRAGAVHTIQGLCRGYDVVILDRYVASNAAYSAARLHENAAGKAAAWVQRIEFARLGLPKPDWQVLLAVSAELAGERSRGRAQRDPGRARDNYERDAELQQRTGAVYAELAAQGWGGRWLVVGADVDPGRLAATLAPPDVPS

[19] = test system: Coxsackievirus B4; experiment: Antiviral activity against Coxsackievirus B4 infected in HeLa cells assessed as inhibition of virus-induced cytopathicity upto 200 uM administered after 1 hr virus adsorption period; type: functional, organism-based; outline: as §1
[20] = test system: Influenza B virus; experiment: Antiviral activity against influenza B virus infected in MDCK cells assessed as inhibition of virus-induced cytopathicity upto 200 uM administered after 1 hr virus adsorption period; type: functional, organism-based
[21] = Inhibition of Herpes simplex virus type 1 thymidine kinase assessed as inhibition of [methyl-3H]dThd phosphorylation after 30 mins by scintillation counting; design: species or system Human alphaherpesvirus 1; outline: as §3
[22] = test system: HEL; experiment: Cytotoxicity against human HEL cells at 100 ug/ml; type: cell-based
[23] = Non-competitive inhibition of Herpes simplex virus type 1 thymidine kinase assessed as inhibition of [methyl-3H]dThd phosphorylation by scintillation counting; design: species or system Human alphaherpesvirus 1
[24] = test system: Vesicular stomatitis virus; experiment: Antiviral activity against Vesicular stomatitis virus infected in HEL cells assessed as inhibition of virus-induced cytopathicity upto 200 uM administered after 1 hr virus adsorption period; type: functional, organism-based
[25] = molecular target: T1, Deoxynucleoside kinase (Drosophila melanogaster, UniProt Q9XZT6); experiment: Inhibition of Drosophila melanogaster deoxynucleoside kinase assessed as inhibition of [methyl-3H]dThd phosphorylation after 30 mins by scintillation counting; outline: as §3
T1 sequence (Q9XZT6 whole entry): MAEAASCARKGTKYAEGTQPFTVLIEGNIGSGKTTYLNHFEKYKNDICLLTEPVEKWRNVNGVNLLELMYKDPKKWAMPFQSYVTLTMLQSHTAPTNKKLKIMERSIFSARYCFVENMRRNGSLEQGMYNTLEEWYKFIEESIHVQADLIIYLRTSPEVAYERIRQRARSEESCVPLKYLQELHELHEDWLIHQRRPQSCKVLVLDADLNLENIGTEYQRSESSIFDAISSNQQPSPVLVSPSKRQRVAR

[26] = test system: Influenza A virus; experiment: Antiviral activity against Influenza A virus H3N2 infected in MDCK cells assessed as inhibition of virus-induced cytopathicity upto 200 uM administered after 1 hr virus adsorption period; type: functional, organism-based
[27] = test system: Human betaherpesvirus 5; experiment: Antiviral activity against Human cytomegalovirus infected in human HEL cells assessed as inhibition of virus-induced cytopathicity upto 200 uM administered after 1 hr virus adsorption period; type: functional, organism-based
[28] = test system: Human immunodeficiency virus 1; experiment: Antiviral activity against Human immunodeficiency virus 1 3B infected in human CEM cells assessed as inhibition of virus-induced giant cell formation after 4 days by microscopic method; type: functional, organism-based; settings: CCRF-CEM; outline: as §2
[29] = molecular target: T2, Thymidine kinase 2, mitochondrial (Homo sapiens, UniProt O00142); experiment: Inhibition of human mitochondrial TK2 assessed as inhibition of [methyl-3H]dThd phosphorylation after 30 mins by scintillation counting; outline: as §3
T2 sequence (O00142 whole entry): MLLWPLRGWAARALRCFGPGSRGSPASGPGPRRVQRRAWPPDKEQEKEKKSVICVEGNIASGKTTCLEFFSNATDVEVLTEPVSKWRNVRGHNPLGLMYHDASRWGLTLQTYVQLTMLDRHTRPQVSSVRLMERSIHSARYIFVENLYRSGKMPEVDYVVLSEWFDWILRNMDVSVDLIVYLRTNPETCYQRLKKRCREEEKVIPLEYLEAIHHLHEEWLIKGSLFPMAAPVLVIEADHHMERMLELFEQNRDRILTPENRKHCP

[30] = test system: Feline coronavirus; experiment: Antiviral activity against Feline coronavirus infected in CRFK cells assessed as inhibition of virus-induced cytopathicity upto 200 uM administered after 1 hr virus adsorption period; type: functional, organism-based
[31] = test system: Influenza A virus; experiment: Antiviral activity against influenza A virus H1N1 infected in MDCK cells assessed as inhibition of virus-induced cytopathicity upto 200 uM administered after 1 hr virus adsorption period; type: functional, organism-based
[32] = molecular target: Thymidine kinase, cytosolic (Homo sapiens, UniProt P04183); experiment: Inhibition of human recombinant cytosolic TK1 assessed as inhibition of [methyl-3H]dThd phosphorylation after 30 mins by scintillation counting; outline: as §3
Thymidine kinase, cytosolic, sequence (P04183 whole entry): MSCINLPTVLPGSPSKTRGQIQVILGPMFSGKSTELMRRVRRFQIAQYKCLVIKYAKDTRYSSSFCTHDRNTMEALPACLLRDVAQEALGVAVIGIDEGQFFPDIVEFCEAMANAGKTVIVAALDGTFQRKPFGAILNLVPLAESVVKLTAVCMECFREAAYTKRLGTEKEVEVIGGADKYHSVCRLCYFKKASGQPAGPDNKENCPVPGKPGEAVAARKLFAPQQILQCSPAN

SMILES	inhibition [1]	Activity [3]	inhibition [4]	Activity [5]	inhibition [6]	inhibition [7]	inhibition [8]	IC50 [9]	inhibition [10]	Activity [11]	inhibition [12]	Activity [13]	Activity [14]	inhibition [15]	inhibition [17]	inhibition [19]	inhibition [20]	IC50 [21]	Activity [22]	inhibition [24]	further results
Cc1cn([C@H]2C[C@@H](O)CO2)c(=O)[nH]c1=O	inactive	Non-toxic	inactive	Non-toxic	inactive	inactive	inactive	26 µg/mL (≈ 123 µM)	inactive	Non-toxic	inactive	Non-toxic	Non-toxic	inactive	inactive	inactive	inactive	14 µg/mL (≈ 66 µM)	Non-toxic	inactive	inhibition ([2]; ISOLATE ROD): inactive; inhibition [16]: inactive; Ki [18]: 18 µM; Ki [23]: 20 µM; IC50 [25]: ≥ 942 µM; inhibition [26]: inactive; inhibition [27]: inactive; inhibition [28]: inactive; IC50 [29]: 429 µM; inhibition [30]: inactive; inhibition [31]: inactive
Nc1ccn([C@H]2C[C@@H](O)CO2)c(=O)n1	inactive	Non-toxic	inactive	Non-toxic	inactive	inactive	inactive	> 200 µg/mL	inactive	Non-toxic	inactive	Non-toxic	Non-toxic	inactive	inactive	inactive	inactive	> 200 µg/mL	Non-toxic	inactive	EC50 ([2]; Human immunodeficiency virus 2, ISOLATE ROD, 96 h): > 100 µg/mL; IC50 [32]: 1010 µM; IC50 [25]: > 1010 µM; inhibition [26]: inactive; inhibition [27]: inactive; EC50 ([28]; 96 h): > 100 µg/mL; IC50 [29]: > 1010 µM; inhibition [30]: inactive; inhibition [31]: inactive
